Laboratory results as given in the EternaBench riboswitch data.

Tested on: MS2 coat protein
Experiment: apparent Kd, MS2 coat protein; higher = weaker binding; RNA-MaP array; FMN 200 µM where present
In short: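 The apparent Kd is the median of filtered binding-curve fits, one per cluster, to green signal normalised to red-channel RNA signal and control-cluster median Fmax. The clusters were on Illumina sequencing chips, and stalled E. coli RNA polymerase had transcribed the designs on them. Titration used SNAP-549-labelled MS2 coat protein from 0.7 or 1.5 nM, doubling to 3 µM, without and then with constant ligand, in 100 mM Tris-HCl pH 7.5, 80 mM KCl, 4 mM MgCl2, BSA, DTT, yeast tRNA and Tween-20.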

[1] = designed as: OFF switch for flavin mononucleotide, no ligand
[2] = ligand present: flavin mononucleotide, designed as: OFF switch for flavin mononucleotide
[3] = designed as: ON switch for flavin mononucleotide, no ligand
[4] = ligand present: flavin mononucleotide, designed as: ON switch for flavin mononucleotide

Sequence	apparent Kd [1] [nM]	apparent Kd [2] [nM]	apparent Kd [3] [nM]	apparent Kd [4] [nM]
CAUAUACAGGGAGGAUAUAACAUGAGGAUCACCCAUGUGCAAUCCUCAAUGUUAGAAGGCCCAAUAGAAUCGCAAAAGGCAUCC	8.51	4.96	–	–
AAUUUAAUACAUGAGGAUCACCCAUGUAAAUUAAUUAAGAUCUAGGAUAUCAGCUCGAAUAGAGCUGAGAAGGAGAUCACAUGU	–	–	17.4	15.1
CGACAUUACACAGGAUAUCCUCGACUUUGUCGAGGAGAAGGGUGUAAACAUGAGGAUCACCCAUGUAUAAUGUCGAAAUAUAAU	–	–	221	28.9
AAGACACAUGAGGAUCACCCAUGUCAAGAGAGACGAGGAUAUCUGAAUUAAUUAAAUUAAGGAGAAGGCGUGAAAA	–	–	78.9	30.9
GUUACACAUGAGGAUCACCCAUGUAAGGAUAUGCUGCGGUCGCGCUGACGUGACUGCAGCAGAAGGUACACAUG	105	133	–	–
AAGUAGGUAGGAUAUACAUGGAUAUACAUUCAUGUGGAUUUACAUGAGGAUCACCCAUGUAGAAGGACCUAAUA	118	30.8	–	–
ACCAUUUACUAAUCCUCUAUACAUGAGGAUCACCCAUGUUAAGAGGAUAUCAUCGUUCGCCGCGUUGAGAAGGCUUAGCAUUCG	14.8	23.1	–	–
CCGGAAAUAGAGGAUAUCGUACUGGAUACAGUACGAGAAGGCUAUACAUGAGGAUCACCCAUGUGUCCUACCGG	16.9	36	–	–
UUAUACGUUGAGGAUAUGCGACUUUUUUUAGUUGUAGAAGGCGAUACAUGAGGAUCACCCAUGUUUAUGGGCAU	166	218	–	–
UUUUAACAUGAGGAUCACCCAUGUGAGGAUAUCGAAAUUUAUAUUAAUAUUAAUUUUACGAGAAGGCACAUUUU	112	100	–	–
GGGCUGGUAACAGGAUAUCGUGCCUGGCCGGAUUACAUGAGGAUCACCCAUGUCGUUGGAACCAACGAGAAGGGUUGCCUCCCA	–	–	371	102
GAGCGAAAGCUCAAUGUCGAUAGCAGAAGGACAUGAAAAUACAUGAAAACAUGAGGAUCACCCAUGUAGGAUAUGCUAUCGACU	8.75	89.4	–	–
UCAGGCUUCGAGAAGGACAUGAAUCGUAGCAUUGCUACGAUCAAAGAUACAUGAGGAUCACCCAUGUAGGAUAUCGGAGUCUGC	5.75	7.63	–	–
AAGACUAGAGGAUAUACAUGAGGAUCACCCAUGUAACUGUCAGGUGACUGACGGAAAAGUAGAAGGCUAGUCAA	16.6	20	–	–
GCCCUAAAGCGGGCCGACCAUACAUGAGGAUCACCCAUGUCGAGAAGGUGCUCACGGGUGGGUGGCAAGGAUAUCGGGUCGGAA	–	–	65.6	32.6
UUAUUUAUACAAGGAUAUCAAUUAUAUACACAUCCUACAUGAGGAUCACCCAUGUUUUAUUUUUUUGAGAAGGUGUAUUGUCGG	–	–	21.2	27.6
CCGAUAAUGUAGGAUAUCGUAUCGGAGACGAUACGAGAAGGACAAACAUGAGGAUCACCCAUGUUCCUUAACGG	16.6	19.9	–	–
CCAGGCUUCGAGAAGGACAUGAGGAUCACCCAUGUGCGUGUGAAGCAGCCGUGAGGCUGCAUCAUGUAGGAUAUCGGAGUCUGA	71.8	396	–	–
AAAACAUGAGGAUCACCCAUGUAAAGAUCGGUUAAUUAAAGUGAGGAUAUACAAAAUUUUAUAUAGUAGAAGGCACUGGGUACA	–	–	30.2	33.4
AAUGCACAUGAGGAUCACCCAUGUAAGACAAAGACAGGAUAUGGGCCGCAUGGCUCUGGCCCAGAAGGGUCAGUCG	–	–	25	18.6
AAGAGUAGAGGAUAUACAUGAGGAUCACCCAUGUAAUCCAGAUAAGGAAGCAUGGCGUGUAGAAGGCUGCAUGA	38.5	42.4	–	–
AGUUAAUAUCGAGGAUAUAAGUCUAAGACAUGAGGAUCACCCAUGUAUGUCUUAGAAGGCGAUAUUAACAGCAUGUUACAUGCA	–	–	53.2	9.67
AACACGAGAGGUGUUGUCUAAUCACAUGAGGAUCACCCAUGUAAGGAUAUCGCGGCUAUCGGCAUCGAGAAGGUACAGGGAGCA	17.8	38.2	–	–
GCCUCAUAGUAGAAGGGACUUAGACAGUAAAGCAAAUAGAGGAAUUAACAUGAGGAUCACCCAUGUCAGGAUAUACUAAGAGGC	11.3	12.1	–	–

Sequence	apparent Kd [1] [nM]	apparent Kd [2] [nM]	apparent Kd [3] [nM]	apparent Kd [4] [nM]
GGAUUACAUGAGGAUCACCCAUGUGAGGAUAUCGAUGUCCUCAGUCAAGUGCGGGACUCGAGAAGGCACUUGGA	64.2	32	–	–
UCGCGGGAGCAGAAGGGACAGGCCUAUUGUCGUGAGGUCUGCACUUAACAUGAGGAUCACCCAUGUCAGGAUAUGCCCACGCGA	4.8	4.94	–	–
ACCACGAUAGCGAUAUGAUCGAGAGAUCAUGUCGCUAUUUUUAGAAGGACAUGAGGAUCACCCAUGUAGGAUAUGGGACGUGGA	–	–	24.7	10.3
UUUACAUGAGGAUCACCCAUGUCUGUCACACGUAUGUGCAAUCAGGAUAUGAUCUCAAGAAUGAAUUAGAAGGGAUAAAGAGAA	–	–	212	250
UGUAUGGACAGAGGAUAUGCCGGUAGGAUCUACUAUCGAAGAAUCCUCACAUGAGGAUCACCCAUGUAGAAGGCUGUCCAUACU	9.36	42.8	–	–
GGUUUAGGCGAAGGAUAUCCGUCGCGAGAUACUGGAGAAGGUCGCCUUAAUACAUGAGGAUCACCCAUGUGGCGGGUGAACCAC	326	47.6	–	–
CUCAUGUUAGGAUAUGCGCUCAACGUAGUGGUCGAGCUCUAGCAGAAGGAACAUGAGGAUCACCCAUGUUUGCA	58.1	26.8	–	–
GGGCCACAUGAGGAUCACCCAUGUAAACCCGUGCUCAGGGCACAGGAUAUGGGUCGGGAUGAGACCCAGAAGGGUGGUCUGGCC	–	–	33.4	18.2
CGGCCGUAAGGAUAUACAUGAGGAUCACCCAUGUAUGGAAUAGCAUGAGGCGGCCCAGGUAGAAGGUAUGCCCG	20.8	30.5	–	–
GGUGGCCGAGGAUAUACGGACGUGUCGCCGGGUGUCGUGGGACAUGAGGAUCACCCAUGUAGAAGGUGGUUGUC	187	147	–	–
AGUUGUUCAGGAUAUGAUGAAUAUUACAUGAGGAUCACCCAUGUAGAUCCUGAAUAUGAAUCAGAAGGGAAUAUUU	15.3	32.5	–	–
GCGUUACAUGAGGAUCACCCAUGUGAGGAUAUGGUUCGGUACUGUCCUGUCGCGUACUCCAGAAGGCACGUGUC	31.3	34.7	–	–
AAAAAACAAGGAUAUACGCACGAGGAUUGUCUUAAUUUUUGACAUGAGGAUCACCCAUGUAGAAGGUGUUAAAA	75.7	79.2	–	–
GGAAAUCAUGUAGGAUAUGCAUGGCGAAGCUACGCAGAAGGACAUGAGGAUCACCCAUGUUAUAGCUACCCGUUACGGUGGCAA	131	119	–	–
UUUAUUUAGGCAGGAUAUACAUGUAUAUAUAUUUCUUUAUAUCUUAUUACAUGAGGAUCACCCAUGUAGAAGGGCCUUCUUAUA	26.7	30.6	–	–
UUCAAAUUCGUAGGAUAUGUAUAAAUUUUCUACAUGAGGAUCACCCAUGUUUCCAUUUUAAAUUGACAGAAGGACGUAAUCUAA	–	–	30	9.73
AGGAGUAAAGGGAAUAACAUGAGGAUCACCCAUGUAUGGGAGAGAAGGCAUAUCGGAGGACGAUAUGAGGAUAUUUAAACUCUA	–	–	62.6	18.7
CGAUAUAACUCAGGAUAUCGGCAUGGGUAGAUUACAUGAGGAUCACCCAUGUGCAUGUCCCGGCACGAGAAGGGAGUAACGCAU	–	–	290	47.8
UUAAAUCAUGUAGGAUAUGCAUGGCGAAGCUACGCAGAAGGACAUGAGGAUCACCCAUGUUCUGGCUACCGAGUUCGGUGGCAA	20.7	83.2	–	–
AAACACGGACAUGAGGAUCACCCAUGUGGCGAAAGCCUUGGAAGAAGGCCGAUAGCAAAGCUAUCGGAGGAUAUUCAUACCGUG	–	–	17.2	5.78
GGUACUCAAAGAGUACCAAUACGAACAUGAGGAUCACCCAUGUAGGAUAUGCUACUCAAAGAGUAGCAGAAGGACAUGUGUCUA	29.6	160	–	–
AGUGUCAUCGAGAAGGCCUUAACAUGAGGAUCACCCAUGUUAUAACAUGGGAGGAUAUCGAUGAUACAGCUACGUUUCGUAGCA	–	–	286	18.2
UGAUCGAGAGAUCUUAGAUUCUGCAAGGAUAUGCAAGAGUUGCGCUUUACAUGAGGAUCACCCAUGUAGAAGGUGUAGAGUCUA	6.27	6.62	–	–
GCUUGUGAAGGAUAUACUGGCGACAUGCGCUCAACACGCGCACAUGAGGAUCACCCAUGUAGAAGGUCAAACAU	23.9	33	–	–
